Compound activity from PubChem BioAssay.
This is a sample that favours compounds with a hit; in the whole collection about 1.1% have one here.
Lipid droplet = hepatic lipid droplet formation modulation; inhibition, % at 6.5 µM; AML12 mouse hepatocytes, oleate lipid droplets, BODIPY imaging; AID 1656; hit rate 0.4% among 240,000;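 active means lipid droplet intensity inhibited by at least 50%, with more than 500 cells counted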
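Technique: fluorescence imaging, 20x objective, two fields per well / Assay system: AML12 hepatocytes (mouse) / Measure: % inhibition of lipid droplet signal / Doses: 6.5 µM single-point dosing / Incubation: overnight exposure / Reagent: 100 µM oleic acid challenge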
FXIa inh 1536 = inhibitors of human coagulation factor XIa; purified FXIa, Boc-Glu-Ala-Arg-AMC fluorogenic substrate; inhibition, % at 5 µM; AID 798; P03951; hit rate 0.14% among 220,000;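 active means inhibition of at least 40%; inactive means inhibition below 40%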;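 further: fluorescence of freed AMC excited at 355 nm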
KLK5 inh = kallikrein 5 (human) inhibition | Q9Y337 | recombinant hK5, fluorogenic AMC substrate cleavage | inhibition, % at 5 µM | hit rate 0.59% among 210,000 | AID 873;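 active means inhibition of 40% or more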
Biofilm kill mix = mixtures killing C. albicans biofilm. inhibition, % at 7.6 µM. AID 1242. C. albicans biofilm persisters + clotrimazole, fluorescence viability; primary screen in compound mixtures of four per well. hit rate 0.02% among 120,000;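 active means inhibition above 30.3% in the primary screen of four-compound pools, then above 30% when the compound was retested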;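 further: compounds exposed to preformed 24 h biofilms for 48 h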
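Probe or stimulus – Clotrimazole 50 µg/mL co-treatment · System – C. albicans biofilms · Schedule – 24 h biofilm formation, then 48 h compound exposure, 37 °C · Evaluation – percent inhibition of biofilm viability · Technique – 2-h Alamar Blue fluorescence, 535/590 nm excitation/emission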
FXIIa inh = blocks human coagulation factor XIIa protease activity | AID 800 | hit rate 0.3% among 220,000 | inhibition, % at 5 µM | purified FXIIa, Boc-QGR-AMC fluorogenic substrate, 2 h; in the data active means inhibition above about 40%
Target sequence (P00748 20-372 limits assumed): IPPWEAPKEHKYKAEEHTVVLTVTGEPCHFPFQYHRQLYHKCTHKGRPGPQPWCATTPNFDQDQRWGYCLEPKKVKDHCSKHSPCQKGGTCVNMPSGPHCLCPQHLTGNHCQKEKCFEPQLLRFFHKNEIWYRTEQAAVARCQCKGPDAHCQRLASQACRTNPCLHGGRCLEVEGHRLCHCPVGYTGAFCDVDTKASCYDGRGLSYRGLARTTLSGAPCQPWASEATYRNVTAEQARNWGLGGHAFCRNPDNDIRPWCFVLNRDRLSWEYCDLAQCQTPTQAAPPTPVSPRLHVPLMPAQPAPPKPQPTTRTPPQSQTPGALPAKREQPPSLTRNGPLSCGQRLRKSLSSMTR
Target sequence (P00748 373-615 limits assumed): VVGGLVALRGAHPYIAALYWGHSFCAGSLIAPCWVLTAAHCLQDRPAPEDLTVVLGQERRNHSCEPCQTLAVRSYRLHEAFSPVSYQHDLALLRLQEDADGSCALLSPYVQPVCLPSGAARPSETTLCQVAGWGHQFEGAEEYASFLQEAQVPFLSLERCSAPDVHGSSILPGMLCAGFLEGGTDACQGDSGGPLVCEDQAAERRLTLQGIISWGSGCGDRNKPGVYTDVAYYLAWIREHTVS
thrombin 1536 = blocks human thrombin protease activity; inhibition, % at 5 µM; hit rate 0.26% among 220,000; AID 1046; P00734; alpha-thrombin, Boc-VPR-AMC fluorogenic substrate cleavage;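 active means inhibition at or above 40%; inactive means inhibition below 40%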
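Material: human alpha-thrombin enzyme / Medium: pH 7.5 Tris (50 mM) with NaCl 150 mM, Tween 20 0.05% / Compound: single-point dosing at 5 µM, 0.2% DMSO / Incubation: enzyme reaction carried out at room temperature / Detection: AMC fluorescence, 355/460 nm / Read-out basis: percent inhibition scaled between no-compound controls and no-enzyme blanks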
Of the large screens only hits and unclear results are named; the others gave an inactive call.

O=C(Nc1nc(-c2ccccc2)cs1)C1CCCO1 (stereo not drawn)	none (no result: Biofilm kill mix)
O=C(NCc1cccs1)c1ccc(CS(=O)Cc2cccc(Cl)c2)o1 (stereo not drawn)	none (no result: FXIa inh 1536, KLK5 inh, Biofilm kill mix, FXIIa inh, thrombin 1536)
Cc1ccc(-c2c(C)sc(NC(=O)C3C4CCC(O4)C3C(=O)O)c2C(=O)OC(C)C)cc1 (stereo not drawn)	KLK5 inh 106.6 (no result: Lipid droplet, Biofilm kill mix)
Cc1ccc(C)c(N(CC(=O)NC(C)(C)C)C(=O)CCC(=O)Nc2nccs2)c1	none (no result: FXIa inh 1536, KLK5 inh, Biofilm kill mix, FXIIa inh, thrombin 1536)
O=C(CBr)N1CCc2ccccc2C(c2ccccc2)C1 (stereo not drawn)	none
O=C(CO/N=C/c1ccccc1O)N1CCc2ccccc21	KLK5 inh 45
COc1ccc2c(c1)CCc1c(C(=O)NCc3ccc(Cl)cc3)noc1-2	none (no result: Biofilm kill mix)
Nc1ccccc1C(=O)NCCN1CCNC1=O	none
Cc1ccc(S(=O)(=O)Nc2ccc3c(c2)c2c(n3S(=O)(=O)c3ccc(C)cc3)CCCC2=O)cc1	KLK5 inh 68
CC(C)CN1C(=O)/C(=C/c2c(N3CCc4ccccc4C3)nc3ccccn3c2=O)SC1=S	Lipid droplet 120
NS(=O)(=O)c1ccc(CCN2C(=O)CCC2=O)cc1	none (no result: FXIa inh 1536, KLK5 inh, Biofilm kill mix, FXIIa inh, thrombin 1536)
COc1ccc2nc(NC(=O)c3sc4nc(C)cc(C)c4c3N)sc2c1	none
CC(=O)NCc1ccc(S(=O)(=O)N2CCCN(C)CC2)cc1	none (no result: FXIa inh 1536, KLK5 inh, Biofilm kill mix, FXIIa inh, thrombin 1536)
NS(=O)(=O)c1ccc(CCNC(=O)Cc2ccccc2[N+](=O)[O-])cc1	FXIa inh 1536 59, FXIIa inh 59, thrombin 1536 52
CCN1CCN(C(=O)CSc2cc(=O)n(CC)c3ccccc23)CC1	none (no result: Biofilm kill mix)
COc1ccccc1NS(=O)(=O)c1cccc(C(=O)N/N=C/c2c(C)nn(-c3ccccc3)c2N2CCCC2)c1	none
CCOc1ccccc1N1CCN(Cc2cn[nH]c2-c2ccc(F)cc2)CC1	none
O=C(Nc1ccc(Br)cc1)c1cccc(N2C(=O)CCC2=O)c1	none (no result: FXIa inh 1536, KLK5 inh, Biofilm kill mix, FXIIa inh, thrombin 1536)
O=C(CN1CCOCC1)N1CCc2ccccc2C(c2ccccc2)C1 (stereo not drawn)	KLK5 inh 72.8 (no result: Lipid droplet, Biofilm kill mix)
CN(CC(=O)Nc1ccc(C#N)cc1)Cc1ccc(Cl)cc1Cl	KLK5 inh 52.4 (no result: Biofilm kill mix)
Cc1ccc(NC(=S)Nc2ccc3cn[nH]c3c2)c(C)c1	none
CCCN1C(=O)C2C(C(=O)Nc3cccc(OC)c3)C3C=CC2(O3)C1C(=O)NC1CCCCC1 (stereo not drawn)	none (no result: Lipid droplet, Biofilm kill mix)
Cc1ccccc1-n1cc(-c2ccc(Br)cc2)nc1SCC(N)=O	KLK5 inh 46
Brc1c(C[n+]2ccccc2)nc2ccccn12	FXIIa inh 53
CC(C)CC(OC(=O)c1ccc(Cl)nc1)C(=O)NC1CCCC1 (stereo not drawn)	none (no result: FXIa inh 1536, KLK5 inh, Biofilm kill mix, FXIIa inh, thrombin 1536)
CCn1c(=O)cc(SCC(=O)N2CCCCC2)c2ccccc21	KLK5 inh 121.2 (no result: Lipid droplet, Biofilm kill mix)
O=C(Cn1c(=O)n(CC2CCCO2)c(=O)c2ccccc21)c1ccc(Cl)c(Cl)c1 (stereo not drawn)	none (no result: Biofilm kill mix)
CCOC(=O)CCNC(=O)N1CCCC(CNS(=O)(=O)c2cccs2)C1 (stereo not drawn)	thrombin 1536 41
COc1ccc2c(c1)CCc1c(C(=O)NCc3ccc(F)cc3)noc1-2	FXIIa inh 49 (no result: Biofilm kill mix)
CCOc1ccccc1NC(=O)C1CCCN(S(=O)(=O)c2cccc3nsnc23)C1 (stereo not drawn)	KLK5 inh 121 (no result: Lipid droplet, Biofilm kill mix)
O=C(CSC1CC(=O)N(CCc2ccccc2)C1=O)Nc1ccc(Br)cc1 (stereo not drawn)	KLK5 inh 42 (no result: Lipid droplet, Biofilm kill mix)
COc1ccc(C(=O)NNC2=CC(=O)CC(C)(C)C2)cc1	KLK5 inh 49
COc1ccc(C2OC(=O)C(C)(C)C(=O)C2(C)C)cc1OC (stereo not drawn)	none
CC1(C)C2CCC(C2)C1(C)N=C1OC(CCl)CS1 (stereo not drawn)	FXIa inh 1536 52.5, KLK5 inh 51.9
Cc1cc(C(=O)NC2CCCc3c2cnn3-c2cccc(C)c2C)no1 (stereo not drawn)	none (no result: FXIa inh 1536, KLK5 inh, Biofilm kill mix, FXIIa inh, thrombin 1536)
Cc1[nH][nH]c(=O)c1C(c1ccccc1[N+](=O)[O-])C(C#N)C#N (stereo not drawn)	none
CCn1c(SCC(=O)N2CCOCC2)nc(O)cc1=O	none (no result: Lipid droplet, Biofilm kill mix)
COc1ccc2[nH]c3c(NCCCN4CCCC4=O)ncnc3c2c1	KLK5 inh 54 (no result: Lipid droplet, Biofilm kill mix)
CCn1cc(C(=O)NC2CCCc3c2cnn3-c2cccc(C)c2C)cn1 (stereo not drawn)	none (no result: FXIa inh 1536, KLK5 inh, Biofilm kill mix, FXIIa inh, thrombin 1536)
Cc1ccc(C(=O)Nc2cccc(S(=O)(=O)N3CCOCC3)c2)cc1[N+](=O)[O-]	none
